Assay results: ChEMBL document CHEMBL1148328, “Synthesis and structure-activity relationships of parasiticidal thiosemicarbazone cysteine protease inhibitors against Plasmodium falciparum, Trypanosoma brucei, and Trypanosoma cruzi” (J Med Chem, 2004)

Key:
[1] = biological target: Cruzipain (Trypanosoma cruzi, UniProt P25779); assay: Inhibition of cruzain from Trypanosoma cruzi
Outline: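 Recombinant cruzain (2 nM) preincubated 5 min at room temperature with 0.5–10 μM inhibitor in 100 mM sodium acetate pH 5.5 with 5 mM DTT, 0.7% DMSO. Reaction started with Z-Phe-Arg-AMC at 20 μM final (Km 1 μM), followed by fluorescence at ex 355/em 460. IC50 read graphically from inhibition vs log[I], seven concentrations with at least two in the linear range.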

[2] = tested on: Trypanosoma brucei rhodesiense; assay: Effective dose required to inhibit Trypanosoma brucei rhodesiense in culture; assay type: functional; conditions: read-out: ED50 (the source's name)
Outline: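 T. b. rhodesiense grown at 37 °C, 5% CO2 in HMI-9 with 10% FBS and 10% Serum Plus, seeded at 10⁴ cells/mL. Inhibitor serially diluted directly in culture from the top concentration down to 1 nM. Exposure 48 h at 37 °C. Viability read as ATP content by CellTiter-Glo luminescence after 5 min shaking at room temperature, or by hemacytometer count.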

[3] = biological target: Rhodesain (Trypanosoma brucei rhodesiense, UniProt Q95PM0); assay: Inhibition of rhodesain from Trypanosoma brucei rhodesiense
Sequence of Rhodesain (Q95PM0 whole entry): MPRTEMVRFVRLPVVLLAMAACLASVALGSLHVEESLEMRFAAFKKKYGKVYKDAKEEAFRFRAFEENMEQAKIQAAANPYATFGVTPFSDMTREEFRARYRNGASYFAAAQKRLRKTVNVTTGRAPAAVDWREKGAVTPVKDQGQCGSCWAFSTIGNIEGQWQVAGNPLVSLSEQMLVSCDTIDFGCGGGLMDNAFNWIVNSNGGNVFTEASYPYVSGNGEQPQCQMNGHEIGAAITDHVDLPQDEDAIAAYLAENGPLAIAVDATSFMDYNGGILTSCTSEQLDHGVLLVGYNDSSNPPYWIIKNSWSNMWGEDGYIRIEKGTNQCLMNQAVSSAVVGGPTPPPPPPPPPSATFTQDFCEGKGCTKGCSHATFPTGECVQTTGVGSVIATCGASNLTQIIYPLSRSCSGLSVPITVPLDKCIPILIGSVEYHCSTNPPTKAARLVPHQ
Outline: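 Recombinant rhodesain (3 nM) preincubated 5 min at room temperature with 0.5–10 µM inhibitor in 100 mM sodium acetate pH 5.5, 5 mM DTT, 0.7% DMSO final. Z-Phe-Arg-AMC then added (20 µM final) and fluorescence rise followed at ex 355/em 460. IC50 read graphically from linear portion of inhibition vs log[I], seven concentrations, at least two in linear range.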

[4] = Survival of infected cells against Trypanosoma cruzi in days at a dose of 5 uM; Toxicity = Toxic
[5] = tested on: Plasmodium falciparum; assay: Effective inhibition of Plasmodium falciparum; assay type: functional; conditions: read-out: ED50 (the source's name)
Outline: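 W2-strain parasites at 1% parasitemia and 2% hematocrit, run in duplicate. Inhibitor diluted from DMSO stocks in 1:5 steps to final 10 μM, 2000, 400, 80, 16 and 3.2 nM. Cultures kept 2 days at 37 °C, then washed and fixed in 1% formaldehyde/PBS. Parasitemia measured by flow cytometry with YOYO-1 DNA stain.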

[6] = biological target: T1, Falcipain 2 (Plasmodium falciparum, UniProt Q9N6S8); assay: Inhibition of falcipain2 from Plasmodium falciparum
T1 sequence (Q9N6S8 whole entry): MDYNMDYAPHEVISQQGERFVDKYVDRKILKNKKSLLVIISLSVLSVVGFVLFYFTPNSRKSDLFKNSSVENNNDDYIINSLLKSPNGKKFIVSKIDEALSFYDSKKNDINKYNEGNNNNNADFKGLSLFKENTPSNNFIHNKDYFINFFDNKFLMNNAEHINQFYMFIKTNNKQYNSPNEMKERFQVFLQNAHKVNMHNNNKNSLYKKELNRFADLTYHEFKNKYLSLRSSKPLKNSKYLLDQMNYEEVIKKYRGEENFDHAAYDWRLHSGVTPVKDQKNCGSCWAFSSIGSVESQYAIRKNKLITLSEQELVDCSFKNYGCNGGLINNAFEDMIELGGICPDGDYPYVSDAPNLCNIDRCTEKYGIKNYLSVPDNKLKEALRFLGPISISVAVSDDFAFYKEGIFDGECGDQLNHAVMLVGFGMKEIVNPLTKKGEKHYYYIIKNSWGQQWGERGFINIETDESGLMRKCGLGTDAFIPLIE
Outline: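 Recombinant falcipain-2 preincubated 30 min at room temperature with inhibitor in 100 mM sodium acetate pH 5.5 with 10 mM DTT, DMSO at most 1%. Z-Leu-Arg-AMC then added to 25 μM final, and fluorescence monitored 15 min at room temperature. IC50 taken from plots of percent activity against compound concentration.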

[7] = Survival of infected cells against Trypanosoma cruzi in days at a dose of 5 uM; Toxicity = None

Sequence of Cruzipain (P25779 whole entry): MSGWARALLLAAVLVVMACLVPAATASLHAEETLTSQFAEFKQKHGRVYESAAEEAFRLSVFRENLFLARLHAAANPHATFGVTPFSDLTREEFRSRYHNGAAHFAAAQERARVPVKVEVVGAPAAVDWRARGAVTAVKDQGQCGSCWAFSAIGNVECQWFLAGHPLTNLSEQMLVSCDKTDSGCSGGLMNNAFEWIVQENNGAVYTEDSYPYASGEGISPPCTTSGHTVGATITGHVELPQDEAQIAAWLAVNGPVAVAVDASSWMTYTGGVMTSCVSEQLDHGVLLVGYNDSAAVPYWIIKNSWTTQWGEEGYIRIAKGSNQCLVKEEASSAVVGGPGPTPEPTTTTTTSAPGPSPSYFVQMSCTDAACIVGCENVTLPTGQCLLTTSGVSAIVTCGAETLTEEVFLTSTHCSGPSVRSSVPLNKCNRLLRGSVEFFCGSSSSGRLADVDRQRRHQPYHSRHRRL

Row | SMILES | IC50 [1] [µM] | EC50 [2] [µM] | IC50 [3] [µM] | Survival [4] [days] | EC50 [5] [µM] | IC50 [6] [µM] | Survival [7] [days]
1 | C/C(=N\N=C(\N)S)c1cccc(Oc2ccccc2)c1 | 10 | 6 | 0.55 | 27 | – | – | –
2 | C/C(=N\N=C(\N)S)c1ccc(-c2ccccc2)cc1 | 5 | 10 | 0.09 | 8 | > 20 | 10 | –
3 | C/C(=N\N=C(\N)S)c1cccc(-c2ccccc2)c1 | 8 | 12 | 1.1 | – | – | – | 43
4 | C/C(=N\N=C(\N)S)c1ccc(Nc2ccccc2)cc1 | > 20 | 4.5 | 18 | – | 9.9 | > 20 | 43
5 | C/C(=N\N=C(\N)S)c1cccc(Br)c1 | 0.06 | > 20 | 0.05 | – | – | – | 43
6 | CS/C(S)=N/N=C(\C)c1cccc(Br)c1 | > 20 | 10 | > 20 | 7 | – | – | –
7 | C/C(=N\N=C(/S)N1CCN(C)CC1)c1cccc(Br)c1 | 5 | 2 | 4 | 14 | 4 | > 20 | –
8 | C/C(=N\N=C(\N)S)c1cccc(Nc2ccccc2)c1 | > 20 | 8 | 0.8 | – | – | – | 43
9 | C/C(=N\NC(N)=S)c1ccccn1 | > 20 | 4 | > 20 | – | 0.08 | > 20 | 43
10 | C/C(=N\N=C(/S)N1CCCCC1)c1cccc(Br)c1 | 5 | 3 | 4 | – | – | – | 5
11 | CCN(CC)/C(S)=N/N=C(\C)c1cccc(Br)c1 | 5 | 3 | 1.8 | – | – | – | 5
12 | CS/C(S)=N/N=C(\C)c1ccccn1 | – | 0.3 | > 20 | – | 0.03 | > 20 | –
13 | C/C(=N\N=C(\N)S)c1ccc(Oc2ccccc2)cc1 | 10 | 3 | 8 | 28 | – | – | –
14 | C/C(=N/N=C(/N)S)c1cccc(/C(C)=N/N=C(/N)S)n1 | – | – | – | – | 0.03 | > 20 | –
15 | C/C(=N/N=C(/N)S)c1cccc(/C(C)=N/N=C(/N)S)c1 | 5 | > 20 | 0.33 | – | – | – | 5
